Source: PubChem BioAssay
PP1 counter: PP1-alpha (human) inhibition in PP5 counter-screen. P62136. purified PP1alpha, OMFP fluorescence. inhibition, % at 6.7 µM. 0.9% of 320,000 active;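 active means inhibition above the mean inhibition of all tested compounds plus 3 SD, computed separately for each screening campaign, cut at about 15% in these data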
PP5 primary: blocks human protein phosphatase 5 activity | P53041 | purified PP5c, OMFP substrate fluorescence | inhibition, % at 6.7 µM | 0.18% of 320,000 active | AID 1987;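 active means inhibition above the campaign's mean inhibition across all tested compounds plus 3 SD, cut at about 9.5% in these data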
STEP inh: STEP (human) phosphatase inhibition | recombinant STEP, OMFP fluorogenic substrate, fluorescence | AID 588621 | P54829 | inhibition, % at 20 µM | 0.25% of 360,000 active;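 active means inhibition at 20 µM, scaled per plate between control wells, above about 37%, limit read from the data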
Target sequence (P54829 whole entry, looked up): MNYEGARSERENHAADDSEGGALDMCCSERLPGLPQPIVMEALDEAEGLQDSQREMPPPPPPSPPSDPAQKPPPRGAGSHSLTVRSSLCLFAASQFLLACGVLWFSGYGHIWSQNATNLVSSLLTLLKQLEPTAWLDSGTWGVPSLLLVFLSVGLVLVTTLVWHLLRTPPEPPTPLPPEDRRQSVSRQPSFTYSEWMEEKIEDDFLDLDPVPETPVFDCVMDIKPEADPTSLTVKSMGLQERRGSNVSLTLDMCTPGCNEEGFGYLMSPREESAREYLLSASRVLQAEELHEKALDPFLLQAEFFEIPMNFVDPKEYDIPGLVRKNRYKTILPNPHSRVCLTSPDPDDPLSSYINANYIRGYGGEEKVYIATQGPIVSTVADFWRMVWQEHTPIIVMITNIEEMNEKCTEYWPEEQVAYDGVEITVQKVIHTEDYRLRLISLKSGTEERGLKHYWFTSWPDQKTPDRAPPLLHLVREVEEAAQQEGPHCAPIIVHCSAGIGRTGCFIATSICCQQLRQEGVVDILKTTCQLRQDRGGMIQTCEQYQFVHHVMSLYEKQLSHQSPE
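System: STEP phosphatase, cell-free reaction; Buffer or medium: Bis-Tris pH 6.0 buffer with DTT, detergent; Incubation: 20 min at room temperature, dark; Measured by: fluorescence, 480/540 nm.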
Scp-1 inhibitor: inhibitors of human Scp-1 phosphatase; Q9GZU7; Recombinant Scp1, phosphopeptide, malachite green phosphate absorbance; inhibition, % at 20 µM; 0.88% of 340,000 active; AID 493091;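 active means inhibition above about 50% at 20 µM, limit read from the data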
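System: truncated SCP-1 phosphatase (76-261aa); medium: Tris acetate buffer pH 5.5 with MgCl2 and Tween-20; incubation: 45 min room-temperature reaction, 5 min colour, 30 min stabiliser; compound: single 20 µM dose, 1% DMSO; reagent: Phosphorylated 17-residue peptide substrate; read-out: % inhibition at 20 µM; technique: colorimetric free-phosphate detection, absorbance 630 nm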
LMPTP inh: LMPTP (human) inhibition; recombinant LMPTP-A, OMFP fluorogenic substrate, fluorescence intensity; inhibition, % at 20 µM; 0.22% of 360,000 active;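 active means compounds that cut the enzyme signal by at least half of the control window in the single-dose screen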
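Test system – LMPTP-A phosphatase enzyme · Quantity – 0.625 nM LMPTP-A final · Reagent – OMFP substrate, 400 µM final · Dosing – one test concentration per compound, 20 µM, with 3% DMSO overall · Timing – 50 min enzyme reaction at room temperature, protected from light · Detection – fluorescence intensity · Controls – substrate-only low control, DMSO enzyme-plus-substrate high control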
PP1 inh confirm: human PP1 phosphatase inhibition, confirmation. 52% of 1,900 active. purified PP1alpha, OMFP substrate fluorescence. inhibition, % at 6.7 µM. AID 2358. shares compounds with PP1 counter;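 active means mean PP1 inhibition above a set limit taken from the earlier primary screen, cut at about 15% in these data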
PP5 counter: counter-screen for PP1 inhibitors: human PP5 phosphatase inhibition | shares compounds with PP1 counter | purified PP5c, OMFP fluorescence | inhibition, % at 6.7 µM | 4% of 1,900 active | AID 2360;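 active means mean PP5 inhibition over triplicate wells above about 9.5% taken from the earlier PP1 screen, limit read from the data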
A number is an active result; – = inactive; · = no result shown. This is a sample that favours compounds with a hit; in the whole collection about 1.9% have one here.

SMILES | PP1 counter | PP5 primary | STEP inh | Scp-1 inhibitor | LMPTP inh | PP1 inh confirm | PP5 counter
CCOC(=O)c1c(NC(=O)CCS(=O)(=O)c2ccccc2)sc2c1CCN(C(C)C)C2 | – | – | – | – | – | · | ·
COC(=O)c1ccc(CN2CCC(Oc3ccc(C(=O)N4CCCCC4)cc3)CC2)cc1 | – | – | – | – | – | · | ·
CCSc1nc2ccc(N3C(=O)C4C5C=CC(C5)C4C3=O)cc2s1 (stereo not drawn) | – | – | – | – | – | · | ·
CCOC(=O)Oc1c(OC)cc(C(=O)O[C@@H]2C[C@@H]3CN4CCc5c([nH]c6cc(OC)ccc56)[C@H]4C[C@@H]3[C@H](C(=O)OC)[C@H]2OC)cc1OC | 19.5 | – | – | – | – | – | –
CCOC(=O)/C=c1\s/c(=C\c2c(OCC)ccc3ccccc23)c(=O)n1CC(=O)NCC1CCCO1 (stereo not drawn) | – | – | – | – | – | · | ·
COc1cc(/C=C2\SC(=N)N(c3ccc(F)cc3)C2=O)ccc1O | 26.4 | – | – | – | – | 20.1 | –
O=[N+]([O-])c1ccc(NCCNc2ccc([N+](=O)[O-])cc2)cc1 | · | · | – | – | – | · | ·
CCCCCCc1cc2cc(-c3nnc(-c4ccccc4OC)o3)c(=O)oc2cc1O | 20.2 | – | – | – | – | – | –
CC(C)Cc1nnc(NC(=O)CC(C)c2ccccc2)s1 (stereo not drawn) | – | – | – | – | – | · | ·
CC1CC(C)CN(S(=O)(=O)c2ccc(C(=O)Nc3nnc(C4CC4)o3)cc2)C1 (stereo not drawn) | 19 | – | – | – | – | 27 | –
CCN(CC)CCNC(=O)C(=O)Nc1cc2c3c(c1)CCN3C(=O)CC2 | 18.1 | – | – | – | – | – | –
O=C(O)c1cc(S(=O)(=O)NCCN2CCNC2=O)ccc1O | – | – | – | – | – | · | ·
Cn1c(=O)c(C(=O)NNC(=O)c2ccccc2F)c(O)c2ccccc21 | 18 | – | – | – | – | – | –
CCn1c(=O)c(C(=O)NNC(=O)c2ccccc2Cl)c(O)c2ccccc21 | 19 | – | – | – | – | – | –
COc1cccc(NC(=O)CSc2nnc(-c3cccc(OC(C)C)c3)n2N)c1 | – | – | – | – | – | · | ·
COc1cnc(-c2ccccn2)nc1Oc1ccccc1Cl | 30.1 | – | – | – | – | 38.0 | –
COc1cccc(CN2C(=O)C3CCCN3c3ccc(S(=O)(=O)N4CCOCC4)cc32)c1 (stereo not drawn) | 26 | – | · | · | · | 25 | –
CC(=O)c1ccc(NC(=O)C2CCCNC2=O)cc1 (stereo not drawn) | 22 | – | – | – | – | – | –
N#Cc1ccc(C23CC4(C2)[C@H](CN(P(=O)(c2ccccc2)c2ccccc2)[C@@H]4c2ccccc2)C3c2ccc(Cl)nc2)cc1 (stereo partly drawn) | 18 | – | – | – | – | – | –
COc1ccc(Br)cc1/C=N/NC(=O)c1ccc(COc2ccc3c(c2)CCC3)o1 | – | – | – | – | – | · | ·
Cc1cc(C(=O)NC2CCCCC2)c(C)n1-c1ccc(F)cc1 | – | – | – | – | – | · | ·
CC(C)=C[C@@H]1C[C@H](C)[C@H]2CC[C@H](C)c3c(O[C@@H]4O[C@@H](C)[C@@H](O)[C@@H](O)[C@@H]4O)c(O)c(C)c1c32 | · | · | – | – | – | · | ·
O=C(Nc1ccc2c(c1)OCO2)C1CCN(S(=O)(=O)c2ccc3c(c2)OCCO3)CC1 | – | – | – | – | – | · | ·
O=C(CC1C(=O)NCCN1Cc1c(F)cccc1Cl)NCCCOc1cccnc1 (stereo not drawn) | – | – | – | – | – | · | ·
O=C(Nc1nc2ccccc2s1)c1ccccc1 | – | – | – | – | – | · | ·
SMILES | PP1 counter | PP5 primary | STEP inh | Scp-1 inhibitor | LMPTP inh | PP1 inh confirm | PP5 counter
CCOC(=O)Cc1cc(=O)n2[nH]c(-c3ccc(C)cc3)cc2n1 | 18.2 | – | – | – | – | – | –
CCn1cc(C(=O)NCc2ccc(OC)cc2)c(=O)c2ccc(C)nc21 | – | – | – | – | – | · | ·
CC(=O)C1=C(O)C(=O)N(CCc2c[nH]c3ccccc23)C1c1ccc(O)cc1 (stereo not drawn) | – | – | – | – | – | · | ·
CC(C)Oc1cccc(C(=O)C2CCCN(C(=O)CCn3cnnn3)C2)c1 (stereo not drawn) | – | – | – | – | – | · | ·
Cc1ccc(S(=O)(=O)NNC(=O)CCCCC(=O)NNS(=O)(=O)c2ccc(C)cc2)cc1 | – | – | – | – | – | · | ·
Cc1nn(-c2ccccc2)c2[nH]c(=O)c(CNCc3ccc4c(c3)OCO4)cc12 | – | – | – | – | – | · | ·
O=C(Nc1ccccc1F)c1ccncc1 | – | – | – | – | – | · | ·
CCCCC(CC)C(=O)Nc1cc(C(=O)NCc2ccc(C)cc2)ccc1N1CCC2(CC1)CC(c1cccc(Br)c1)=NO2 (stereo not drawn) | – | – | – | – | – | · | ·
CCCCC(=O)NC(c1ccccc1)c1ccc2cccnc2c1O (stereo not drawn) | 21 | – | – | – | – | – | –
CCc1nn2c(=O)cc(COc3ccc(/C=C4\C(=N)N5N=C(CC(C)C)SC5=NC4=O)cc3)nc2s1 | – | – | · | – | · | · | ·
CCC(=O)c1ccc(OCC(=O)Nc2nc(-c3cccnc3)cs2)cc1 | 17.9 | – | – | – | – | 29.0 | –
COc1cccc(OC)c1C(=O)Nc1ccc(N2CCCC2)cc1 | 28 | – | – | – | – | – | –
O=C(Nc1cccc(-c2cn3ccccc3n2)c1)c1cc2ccccc2oc1=O | 24 | – | 81 | – | 75 | 28 | –
CCCCCCSc1cc(-c2nc3cc(C)ccn3c2NC2CCCCC2)ccc1OC | 22 | – | – | – | – | – | –
C=Cn1cc[n+](CC(=O)c2ccc(-c3ccccc3)cc2)c1 | 22 | – | – | – | – | – | –
CCCOc1cccc(C2C(C(=O)c3ccc(C)o3)=C(O)C(=O)N2c2nc(C)c(C(C)=O)s2)c1 (stereo not drawn) | 25 | – | – | – | – | 32 | –
O=C(O)c1ccc(CSc2ncn[nH]2)cc1 | – | – | – | – | – | · | ·
Cc1ccc(/C=N/NC(=O)Cc2c[nH]c3ccccc23)c(C)c1 | – | – | – | – | – | · | ·
CCc1ccc(NC(=O)Cn2c(=O)c3cccn3c3ccccc32)cc1 | 22.0 | – | – | – | – | 18.0 | –
Cn1c2ccccc2c(=O)c2c(=O)n(Cc3ccco3)c(-c3ccc(Cl)cc3Cl)nc21 | 23.1 | – | · | · | · | – | –
Cc1ccccc1C(=O)Nc1ccccc1C(=O)NC1CC1 | – | – | – | – | – | · | ·
